ChEMBL document CHEMBL1146160, “Synthesis and evaluation of some lipidic aminoalcohols and diamines as immunomodulators” (Bioorg Med Chem Lett, 2006)
Active and inactive are the calls of the source. The calls are words filed in the database; no cut-off is given here.

Assays:
[1] = Cytotoxicity against BALB/c mouse splenocytes at 10 ug/ml by MTT assay; format: cell-based; conditions: splenocyte
In short: (§1)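 Run in parallel with the proliferation assay on splenocyte cultures without Con-A, with MTT colourimetric read-out. Cytotoxicity % = [1 − OD(cells+compd)/OD(cells)] × 100.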

[2] = Inhibition of concanavalin A-stimulated lymphoproliferation in BALB/c mouse splenocytes at 10 ug/ml by MTT assay; format: functional; conditions: Splenocyte
Lymphocyte = test: Reduction of rat lymphocyte stimulation by Graft-vs-Host assay relative to cyclophosphamide; format: functional; design: scale not given: the % may be the effect or the level left
In short: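 In a Graft-vs-Host assay measuring immunosuppressant ability, cyclophosphamide at 100 mg/kg/day served as the reference drug.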

[3] = Inhibition of concanavalin A-stimulated lymphoproliferation in BALB/c mouse splenocytes at 1 ug/ml by MTT assay; format: functional; conditions: Splenocyte
Macrophage [4] = test: Increase in nitric oxide production in LPS-pre-stimulated rat alveolar macrophages at 100 ug/ml; format: functional
[5] = Cytotoxicity against BALB/c mouse splenocytes at 1 ug/ml by MTT assay; format: cell-based; conditions: splenocyte; in short: as §1
Macrophage [6] = test: Increase in nitric oxide production in normal rat alveolar macrophages; format: functional, cell-based
Macrophage [7] = test: Increase in nitric oxide production in LPS-pre-stimulated rat alveolar macrophages; format: functional, cell-based
Macrophage [8] = test: Increase in nitric oxide production in LPS-pre-stimulated rat alveolar macrophages at 10 ug/ml; format: functional

SMILES | Activity [1] [%] | inhibition at 10 µg/mL [2] [%] | Activity (Lymphocyte) [%] | inhibition at 1 µg/mL [3] [%] | Activity (Macrophage [4]) [%] | Activity [5] [%] | Activity (Macrophage [6]) | Activity (Macrophage [7]) | Activity (Macrophage [8]) [%]
CCCCCCCCCCCCCCC(COCc1ccccc1)NCC (stereo not given) | 11.9 | 49.8 |  |  |  |  |  |  | 
CCCCCCCCCCCCCCC(CO)N(CCCC)CCCC (stereo not given) | 11.7 | 50.3 |  |  |  |  |  |  | 
CCCCCCCCCCCCCCC(NCCCC)C(=O)O (stereo not given) | 5.1 | 32.9 |  |  |  |  |  |  | 
CCCCCCCCCCCCCCC(CO)NCCCCCC (stereo not given) | 14.6 | 78.4 | 63 | 74.1 | 25 | 5 | inactive |  | 
CCCCCCCCCCCCCCC(COCc1ccccc1)NC(=O)CCCC(=O)OC (stereo not given) | 2.5 | 3.4 |  |  |  |  | inactive | inactive | 
CCCCCCCCCCCCCCC(CO)NCCCC (stereo not given) | 16.4 | 49.1 |  |  |  |  |  |  | 
CCCCCCCCCCCCCCC(N)CO (stereo not given) | 20.2 | 72.4 |  | 68.7 |  | 15.1 |  |  | 
CCCCCCCCCCCCCCC(CO)NCC (stereo not given) | 17.1 | 72.9 |  | 68.4 |  | 10.5 |  |  | 
CCCCCCCCCCCCCCC(COCc1ccccc1)NC(=O)CCCC(=O)O (stereo not given) | 6.4 | 65.4 |  | 27.8 |  | 0 | inactive | inactive | 
CCCCCCCCCCCCCCC(CO)NC(=O)CCCC(=O)OC (stereo not given) | 18.9 | 50.2 |  |  |  |  |  |  | 
CCCCCCCCCCCCCCC(CNC(=O)CCCC(=O)O)NC(=O)OC(C)(C)C (stereo not given) | 1.2 | 80.8 |  | 19.3 |  | 0 |  | inactive | 
CCCCCCCCCCCCCCC(N)CN(CC)CC (stereo not given) | 24.2 | 84.5 |  | 74.2 |  | 1.7 | inactive | inactive | 
CCCCCCCCCCCCCCC(COCc1ccccc1)N(CC)CC (stereo not given) | 15.6 | 72.6 |  | 71.6 |  | 14.1 |  |  | 
CCCCCCCCCCCCCCC(C(=O)O)N(CC)CC (stereo not given) | 12.1 | 43.1 |  |  |  |  |  |  | 
CCCCCCCCCCCCCCC(C(=O)O)N(CCCC)CCCC (stereo not given) | 12.5 | 47.8 |  |  |  |  |  |  | 
CCCCCCCCCCCCCCC(CO)NCCCCCCCCCC (stereo not given) | 12.6 | 59.8 |  | 12 |  | 6.6 |  |  | 
CCCCCCCCCCCCCCC(N)CNC(=O)CCCC(=O)O (stereo not given) | 12.8 | 51 |  |  |  |  | inactive | inactive | 
CCCCCCCCCCCCCCC(N)COCc1ccccc1 (stereo not given) | 12.2 | 79.1 |  | 0 |  | 0 | inactive | inactive | 
CCCCCCCCCCCCCCC(NC(=O)OC(C)(C)C)C(=O)O (stereo not given) | 5.1 | 32.9 |  |  |  |  |  |  | 
CCCCCCCCCCCCCCC(CN(CC)CC)NC(=O)OC(C)(C)C (stereo not given) | 7.8 | 89.5 |  | 65.2 |  | 6.5 |  |  | 
CCCCCCCCCCCCCCC(CO)N(CC)CC (stereo not given) | 12.8 | 79.5 |  | 74.8 |  | 7.5 |  |  | 
CCCCCCCCCCCCCCC(CO)NC(=O)CCCC(=O)O (stereo not given) | 14.5 | 49.1 |  |  |  |  |  |  | 
CCCCCCCCCCCCCCC(CN)NC(=O)OC(C)(C)C (stereo not given) | 4.3 | 81.2 | 32 | 73.4 | 29 | 4.2 | inactive |  | 20
CCCCCCCCCCCCCCC(N)CN (stereo not given) | 2.5 | 50.1 |  |  |  |  |  |  | 
